Assay results from different studies.
Protocols differ between the studies behind these lines.
Cell line: UACC-62
Observed: cell growth or viability

| SMILES | method | concentration | time | measurement | value |
| --- | --- | --- | --- | --- | --- |
| COc1ccc(C(=O)/C=C/c2cccc3ccccc23)cc1S(N)(=O)=O | SRB | 10 µM | – | inhibition | 158% |
| COc1ccc(-c2ccc(-c3ccc(C(=N)N)nc3)s2)cc1 | SRB | – | – | GI50 | 1810 nM |
| Cc1cc(C)n(C(=S)[S][Au][PH](CCCCCC[PH]([Au][S]C(=S)n2nc(C)cc2C)(c2ccccc2)c2ccccc2)(c2ccccc2)c2ccccc2)n1 | – | – | – | GI50 | 250 nM |
| COc1cc(-c2ccc(-c3ccc(C(=N)N)nc3)s2)cc(OC)c1OC | SRB | – | – | GI50 | 1730 nM |
| O=C1NC(=NCc2cccs2)S/C1=C\c1ccc2ncccc2c1 | – | – | – | IC50 | > 10000 nM |
| COc1cccc(Oc2ccccc2NC(=O)CNC(=O)c2cccc3ccccc23)c1 | SRB | – | 48 h | GI50 | 209 nM |
| O=C1NCCc2[nH]c(-c3ccncc3)cc21 | – | – | – | IC50 | 6120 nM |
| COc1ccc(C(=O)/C=C/c2cccnc2)cc1S(N)(=O)=O | SRB | – | 48 h | GI50 | 12900 nM |
